Assay outcomes deposited in PubChem by several laboratories.
Hsp70 activator: Hsp70 transcriptional activation, primary screen | HeLa Hsp70 promoter luciferase reporter, luminescence; scaled: vehicle 0, proteasome-inhibitor control 100% | activation, % at 10 µM | 200,000 tested, 0.04% active | AID 1203;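 active means activation above the mean across all tested compounds plus 3 SD, cutoff set per campaign, cut at about 5.5% in these data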
MDM2 E3 inh: blocks human Mdm2 ubiquitin ligase activity; cell-based MDM2 ubiquitination luciferase reporter, 2 h; 0 = plate control, 100 = twice control, blank-subtracted; signal enhancement, % at 5 µM; 210,000 tested, 0.11% active; AID 1230;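 active means signal enhancement of 30% or more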;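 further: luminescence tracks abundance of the self-degrading MDM2-luciferase fusion protein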
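Material: stable MDM2–luciferase fusion reporter cells / Quantity: 2000 cells/well / Dosing: single 5 µM compound dose, 0.2% final DMSO / Buffer or medium: DMEM / Schedule: 4 h cell settling then 2 h compound exposure, 37 °C / Detection: luminescence with SteadyLite reagent, 15 min at room temperature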
S1P3 antag: blocks the human S1P3 receptor | 170,000 tested, 0.27% active | AID 485 | inhibition, % at 4.98 µM | CHO S1P3 NFAT-BLA reporter, FRET fluorescence, antagonist mode;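 active means inhibition above the plate cutoff, the mean inhibition of test wells on that plate plus 3 SD, cut at about 28% in these data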;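 further: cells challenged with S1P at its EC80 of 0.8 µM; blue over green emission ratio from cleaved BLA substrate after 4 h stimulation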
Target sequence (Q99500 whole entry, looked up): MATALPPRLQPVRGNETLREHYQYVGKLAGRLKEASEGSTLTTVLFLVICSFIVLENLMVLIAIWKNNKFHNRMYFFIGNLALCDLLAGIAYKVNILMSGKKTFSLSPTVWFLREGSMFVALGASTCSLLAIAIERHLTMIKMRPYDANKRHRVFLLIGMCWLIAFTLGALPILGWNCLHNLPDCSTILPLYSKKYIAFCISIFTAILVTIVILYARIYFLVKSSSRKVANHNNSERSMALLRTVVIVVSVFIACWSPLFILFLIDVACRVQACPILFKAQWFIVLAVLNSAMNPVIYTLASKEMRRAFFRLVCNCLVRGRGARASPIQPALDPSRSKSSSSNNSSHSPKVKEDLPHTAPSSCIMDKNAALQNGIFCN
CHOP inh: inhibitors of CHOP induction in ER stress response; CHO-K1 CHOP-promoter luciferase, tunicamycin-induced, 15-18 h; inhibition, % at 10 µM; 220,000 tested, 3.8% active;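 active means compounds that reduced the stress-induced luciferase reporter signal by more than about 70% of percent inhibition, limit read from the data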
CHOP inh conf: confirmation of CHOP induction inhibitors; shares compounds with CHOP inh; CHO-CHOP promoter luciferase reporter, tunicamycin-induced, luminescence; inhibition, % at 10 µM; 2,100 tested, 45% active;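 active means mean of three repeat readings of reporter signal inhibition above a set limit, cut at about 70% in these data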
Numbers stand for hits; . = inactive; / = no result shown. A selection: hits, their analogues and other compounds. The true share with any hit is near 4%.

SMILES	Hsp70 activator	MDM2 E3 inh	S1P3 antag	CHOP inh	CHOP inh conf
Cc1ccc(Nc2nc(N)c([N+](=O)[O-])c(NCc3ccco3)n2)cc1	.	.	.	101	.
O=C(COC(=O)c1ccccc1NC(=O)c1ccco1)NC1CCCCC1	.	.	/	.	/
CC(=O)N1CCN(CCN=CC2=C(O)CC(c3cccs3)CC2=O)CC1 (configuration not stated)	.	.	.	.	/
O=C(OCn1ncc(Cl)c(Cl)c1=O)c1cccc(C(F)(F)F)c1	.	.	/	106.9	120.1
CCCCn1c(NS(=O)(=O)c2ccc(C)cc2)c(S(=O)(=O)c2ccccc2)c2nc3ccccc3nc21	.	.	.	104	89
CN1CCN(C2=C(Cl)C(=O)C(c3cnc(N4CCCCC4)s3)=C(Cl)C2=O)CC1	.	/	/	100.4	.
Cc1cccc(C=Nc2ccc3c4c(cccc24)CC3)c1O	.	.	.	.	/
Cc1cccc(C)c1NC(=O)C1(N2CCN(C(=O)c3ccco3)CC2)CCCCC1	.	.	.	.	/
CCn1cc(CNC(=S)Nc2cccc(Cl)c2C)cn1	.	.	.	.	/
CCCCSc1ccc2nc(-c3ccc(C#N)cc3)cn2c1	.	.	/	.	/
CC(C)(C)NC(=O)c1ccccc1NC(=O)C1CCCO1 (configuration not stated)	.	.	.	.	/
Cc1ccccc1N=C1NC(=O)/C(=C/c2cccn2C)S1	/	.	.	.	/
Cc1ccc(N(C(=O)Cn2nnc(-c3ccc(F)cc3)n2)C(C(=O)NC(C)(C)C)c2ccncc2)cc1 (configuration not stated)	.	.	.	.	/
O=C(CCn1c(=O)sc2ccccc21)Nc1nc2ccccc2s1	.	.	/	.	/
O=C(Nc1cnn(Cc2ccc(F)cc2)c1)c1noc2c1CCCC2	.	.	.	.	/
Cc1sc2ncnc(N3CCCCC3C)c2c1C (configuration not stated)	.	.	.	98.7	70.3
COc1cc(C)nc(N2CCCC(C(=O)Nc3cccc(Cl)c3C)C2)n1 (configuration not stated)	.	.	/	105.4	94.9
O=c1nc(SCc2c(F)cccc2Cl)nc(-c2ccc(Cl)cc2)[nH]1	/	.	.	100.9	.
O=c1cc(O)cc(/C=C/c2ccc(O)c(O)c2)o1	/	/	/	.	/
CC(C)Cc1cc(CN2CCC(CO)(Cc3cccc(C(F)(F)F)c3)CC2)[nH]n1	.	.	.	.	/
C=CCn1c(SCC(=O)NC(=O)NCc2ccco2)nc2sc(C)c(C)c2c1=O	.	.	.	104.4	.
COc1cc2c(cc1NC(=O)COc1ccccc1OC)oc1ccccc12	.	.	/	.	/
CC1CN(S(=O)(=O)c2cccc(C(=O)OC/C(O)=C(\C#N)c3nc4ccccc4[nH]3)c2)CC(C)O1 (configuration not stated)	.	.	.	105.8	.
Cc1ccc(-n2c(C)cc3c2CC(C)(C)CC3=O)cc1C	.	.	/	105	.
CC(C)CNC(=O)COc1ncnc2sccc12	.	.	.	.	/
SMILES	Hsp70 activator	MDM2 E3 inh	S1P3 antag	CHOP inh	CHOP inh conf
COc1cc(NC(=O)CN2CCCCC2C)c(C)cc1[N+](=O)[O-] (configuration not stated)	.	.	.	.	/
O=C(CCSCc1ccccc1F)NCCc1ccccc1	.	.	.	.	/
CC(C)COC(=O)/C(C#N)=C/c1c[nH]c2ccccc12	.	.	.	100.7	.
CN(C)CC1CCCCC1OC(=O)/C=C/c1ccc(Cl)cc1Cl (configuration not stated)	.	.	.	.	/
Cc1cccc(Oc2ccc(NC(=O)c3ccccc3C(=O)O)cc2)c1C	.	.	.	.	/
CCCc1ccc(Oc2cn[nH]c2-c2ccc(O)c(C)c2O)cc1	.	.	.	104.8	.
Cc1ccccc1CS(=O)(=O)Cc1ccc(C(=O)NCCCN2CCOCC2)o1	.	.	.	.	/
O=C(O)CCNC(=O)C12CC3CC(CC(C3)C1)C2	.	.	.	.	/
Cc1cc(Nc2cccc([N+](=O)[O-])c2)n2c(nc3ccccc32)c1C#N	.	.	/	103.1	86.9
C=CCSc1nc2ccccc2n1C(=O)/C=C/c1cc(OC)c(OC)c(OC)c1	9.7	53.6	/	111.0	109.1
O=C(NCc1nc(-c2ccc(C(F)(F)F)cc2)no1)Nc1ccc(OC(F)(F)F)cc1	/	.	.	100	106
Cn1c(=O)[nH]c(=O)c2c1nc([N+](=O)[O-])n2Cc1ccccc1	/	.	.	106	121
O=C1Nc2ccccc2/C1=C/C(=O)c1cccs1	.	.	/	104.4	.
N#Cc1c(N)nc(-c2ccccc2)nc1-c1ccccc1	.	.	.	107	.
Cc1ccc(SCC(=O)Nc2ccc(-c3nc4ccccc4[nH]3)cc2)cc1	.	.	.	102	.
N#C/C(=C/c1ccc(N2CCCCC2)cc1)c1cccc(F)c1	.	.	.	.	/
Cc1ccc2nc(NC(=O)C(NS(=O)(=O)c3cccc4nsnc34)C(C)C)sc2c1 (configuration not stated)	.	.	/	.	/
COc1ccnc(N=CNOCc2ccc(F)cc2Cl)c1C#N	.	.	/	.	/
Fc1ccc(Sc2nc(-c3ccccc3)nnc2C(F)(F)F)cc1	.	.	/	112	.
Cc1ccccc1C(=O)Nc1ccc(O)c2c(=O)cc(-c3ccccc3Cl)oc12	/	.	/	.	/
O=C(Nc1nnc(-c2ccc3c(c2)CCCC3)o1)c1ccccc1Cl	.	.	.	.	/
O=C(CCCCCNc1nc(=S)[nH]c2ccccc12)NCc1ccccc1Cl	.	.	.	.	/
Cc1c(Cc2ccc3c(c2)OCO3)sc(NC(=O)C(C)(C)C)c1C#N	.	.	/	.	/
COc1ccc2c(Cl)c(C(=O)N/N=C/c3ccc4c(c3)OCO4)sc2c1	.	.	/	107	.
Nn1c(Nc2ccccc2)nc2sc3c(c2c1=O)CCC3	.	.	.	96.5	.
SMILES	Hsp70 activator	MDM2 E3 inh	S1P3 antag	CHOP inh	CHOP inh conf
Cc1ccc(C(=O)c2cncc(Br)c2)cc1	.	.	.	.	/
Cc1[nH]n(-c2ccccc2)c(=O)c1/C=C1/C=c2ccccc2=N1	.	.	.	103.1	77.7
CC(NO)/C(=N\O)c1cccs1 (configuration not stated)	.	.	/	106	.
CCn1c2c(c3cc(C(=O)O)ccc31)CCCC2=O	.	.	.	.	/
O=C1c2ccccc2C(=O)N1CC1=CCS(=O)(=O)C1	.	.	.	.	/
O=C1N(Cc2cccc(Cl)c2)C[C@@H]2C[C@@H](c3c[nH]c4ccccc34)N3CCC[C@@]123	.	.	.	.	/
CCCCN1C(=S)SC(C)(C)C1/[N+]([O-])=C/c1ccc(S(=O)(=O)NC)cc1 (configuration not stated)	/	.	.	.	/
CCc1c(C)nc2ncnn2c1NCCc1ccccc1	.	.	/	.	/
Cc1cc(C)n2c(=O)c3ccc(Cl)cc3nc2c1C#N	.	.	.	.	/
CCOC(=O)c1ccc2c(c1)nc(SC/C(O)=C(\C#N)c1nc3ccccc3[nH]1)n2CC	.	.	/	98.8	.
